According to ChEMBL document CHEMBL4184147, “Polyphenolic Phytochemicals in Cancer Prevention and Therapy: Bioavailability versus Bioefficacy” (J Med Chem, 2017):

Assays:
NCI-H460 [1] = test: Cytotoxicity against human NCI-H460 cells assessed as decrease in cell viability after 48 hrs by MTT assay; assay type: functional, cell-based; settings: NCI-H460, 48 h
BXPC-3 [2] = test: Cytotoxicity against human BxPC3 cells assessed as decrease in cell viability after 48 hrs by MTT assay; assay type: functional, cell-based; settings: BXPC-3, 48 h
PANC-1 [3] = test: Cytotoxicity against human PANC1 cells assessed as decrease in cell viability after 48 hrs by MTT assay; assay type: functional, cell-based; settings: PANC-1, 48 h
[4] = Cytotoxicity against human MML1 cells assessed as decrease in cell viability after 48 hrs by MTT assay; assay type: functional, cell-based
SK-MEL-2 [5] = test: Cytotoxicity against human SK-MEL-2 cells assessed as decrease in cell viability after 48 hrs by MTT assay; assay type: functional, cell-based; settings: SK-MEL-2, 48 h
MDA-MB-231 [6] = test: Cytotoxicity against human MDA-MB-231 cells assessed as cell viability at 41 uM after 48 hrs by MTT assay; assay type: functional; settings: MDA-MB-231, 48 h, read-out: Activity
T47D [7] = test: Cytotoxicity against human T47D cells assessed as cell viability at 41 uM after 48 hrs by MTT assay; assay type: functional; settings: read-out: Activity
HT-29 [8] = test: Cytotoxicity against human HT-29 cells assessed as cell viability at 41 uM after 48 hrs by MTT assay; assay type: functional; settings: HT-29, 48 h, read-out: Activity
COLO 201 [9] = test: Cytotoxicity against human COLO201 cells assessed as cell viability at 41 uM after 48 hrs by MTT assay; assay type: functional; settings: COLO 201, 48 h, read-out: Activity
A549 [10] = test: Cytotoxicity against human A549 cells assessed as cell viability at 41 uM after 48 hrs by MTT assay; assay type: functional; settings: A549, 48 h, read-out: Activity
NCI-H460 [11] = test: Cytotoxicity against human NCI-H460 cells assessed as cell viability at 41 uM after 48 hrs by MTT assay; assay type: functional; settings: NCI-H460, 48 h, read-out: Activity
BXPC-3 [12] = test: Cytotoxicity against human BxPC3 cells assessed as cell viability at 41 uM after 48 hrs by MTT assay; assay type: functional; settings: BXPC-3, 48 h, read-out: Activity
PANC-1 [13] = test: Cytotoxicity against human PANC1 cells assessed as cell viability at 41 uM after 48 hrs by MTT assay; assay type: functional; settings: PANC-1, 48 h, read-out: Activity
[14] = Cytotoxicity against human MML1 cells assessed as cell viability at 41 uM after 48 hrs by MTT assay; assay type: functional; settings: read-out: Activity
SK-MEL-2 [15] = test: Cytotoxicity against human SK-MEL-2 cells assessed as cell viability at 41 uM after 48 hrs by MTT assay; assay type: functional; settings: SK-MEL-2, 48 h, read-out: Activity
U-87 MG [16] = test: Cytotoxicity against human U87 cells assessed as cell viability at 41 uM after 48 hrs by MTT assay; assay type: functional, U-87MG ATCC; settings: read-out: Activity
LN-229 [17] = test: Cytotoxicity against human LN229 cells assessed as cell viability at 41 uM after 48 hrs by MTT assay; assay type: functional; settings: LN-229, 48 h, read-out: Activity
[18] = Cmax in mouse at 10 mg/kg, iv by LC-MS/MS method; assay type: ADME, organism-based; parameters: dose 10 mg/kg, route intravenous; settings: in vivo
Outline: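 Mouse iv dosing used polyphenol dissolved in DMSO:ethanol (2:1), with total injected volume never above 30 μL. Plasma levels were measured by previously described methods.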

[19] = Plasma concentration in mouse at 100 mg/kg, po at 60 mins by LC-MS/MS method; assay type: ADME, organism-based
Outline: (§1)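 For IV dosing, compound dissolved in DMSO:ethanol (2:1), total volume no more than 30 μL. For oral dosing, compound given in a self-microemulsifying delivery system (60% surfactant, emulsifier OP:Cremophor EL 1:1; 30% PEG 400; 10% ethyl oleate), total volume no more than 100 μL. Plasma levels measured by previously described methods.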

[20] = Plasma concentration in mouse at 10 mg/kg, iv at 60 mins by LC-MS/MS method; assay type: ADME, organism-based; outline: as §1
Mus musculus [21] = test: Cmax in mouse at 100 mg/kg, po by HPLC method; assay type: ADME, organism-based; parameters: dose 100 mg/kg, route oral; settings: in vivo
Outline: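 For oral dosing, polyphenol was dissolved in a self-microemulsifying delivery system: 60% surfactant (emulsifier OP:Cremophor EL 1:1), 30% cosurfactant (PEG 400) and 10% oil (ethyl oleate). Total volume given was never above 100 μL. Plasma levels were quantified by previously described methods.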

Mus musculus [22] = test: Tmax in mouse at 100 mg/kg, po by HPLC method; assay type: ADME, organism-based; settings: in vivo
Outline: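 Given orally in a self-microemulsifying delivery system (60% surfactant, emulsifier OP:Cremophor EL 1:1; 30% PEG 400 cosurfactant; 10% ethyl oleate oil), total volume no more than 100 μL. Plasma levels measured by previously described methods.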

Lipid bilayer = test: Induction of DOPC/n-decane bilayer property changes assessed as concentration required to double gramicidin-induced quencher influx rate by […]
U-87 MG [23] = test: Cytotoxicity against human U87 cells assessed as decrease in cell viability after 48 hrs by trypan blue exclusion and LDH release
T47D [24] = test: Cytotoxicity against human T47D cells assessed as decrease in cell viability after 48 hrs by trypan blue exclusion and LDH release
A549 [25] = test: Cytotoxicity against human A549 cells assessed as decrease in cell viability after 48 hrs by trypan blue exclusion and LDH release; settings: A549, 48 h
HT-29 [26] = test: Cytotoxicity against human HT-29 cells assessed as decrease in cell viability after 48 hrs by trypan blue exclusion and LDH release; settings: HT-29, 48 h
LN-229 [27] = test: Cytotoxicity against human LN229 cells assessed as decrease in cell viability after 48 hrs by trypan blue exclusion and LDH release; settings: LN-229, 48 h
COLO 201 [28] = test: Cytotoxicity against human COLO201 cells assessed as decrease in cell viability after 48 hrs by trypan blue exclusion and LDH release; settings: COLO 201, 48 h
MDA-MB-231 [29] = test: Cytotoxicity against human MDA-MB-231 cells assessed as decrease in cell viability after 48 hrs by trypan blue exclusion and LDH release; settings: MDA-MB-231, 48 h

Compound: COc1cc(/C=C/C(=O)CC(=O)/C=C/c2ccc(O)c(OC)c2)ccc1O [CURCUMIN]
- IC50 (NCI-H460 [1]): 15 µM
- IC50 (BXPC-3 [2]): 29 µM
- IC50 (PANC-1 [3]): 53 µM
- IC50 [4]: 19 µM
- IC50 (SK-MEL-2 [5]): 36 µM
- viability at 41 µM (MDA-MB-231 [6]): 90%
- viability at 41 µM (T47D [7]): 88%
- viability at 41 µM (HT-29 [8]): 83%
- viability at 41 µM (COLO 201 [9]): 81%
- viability at 41 µM (A549 [10]): 96%
- viability at 41 µM (NCI-H460 [11]): 95%
- viability at 41 µM (BXPC-3 [12]): 102%
- viability at 41 µM (PANC-1 [13]): 99%
- viability at 41 µM [14]: 105%
- viability at 41 µM (SK-MEL-2 [15]): 97%
- viability at 41 µM (U-87 MG [16]): 92%
- viability at 41 µM (LN-229 [17]): 91%
- Cmax [18]: 81 µM
- concentration at 1 h [19]: < 1 µM
- concentration at 1 h [20]: < 1 µM
- Cmax (Mus musculus [21]): 27 µM
- Tmax (Mus musculus [22]): 15 min
- Activity (Lipid bilayer): 8.6 µM
- IC50 (U-87 MG [23]): 16 µM
- IC50 (T47D [24]): 19 µM
- IC50 (A549 [25]): 18 µM
- IC50 (HT-29 [26]): 14 µM
- IC50 (LN-229 [27]): 15 µM
- IC50 (COLO 201 [28]): 18 µM
- IC50 (MDA-MB-231 [29]): 12 µM
